Reference: ChEMBL document CHEMBL1130202, “Biologically active heteroarotinoids exhibiting anticancer activity and decreased toxicity” (J Med Chem, 1997)
Active and inactive are the calls of the source. The calls are words filed in the database; no cut-off is given here.

What was measured:
[1] = species on record: Mus musculus; assay: Approximate day to 10% weight loss in mice at mid dose 2; format: functional
Method in brief: (§1)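 Male B6D2F1 mice dosed daily by gavage in corn oil; body weights followed to termination (day 65, or day 25 for TTNPB 0.01/0.05 mg/kg/day groups) and compared with the matching vehicle group. Value is approximate day of onset of 10% body weight reduction versus vehicle.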

[2] = species on record: Mus musculus; assay: Approximate day to 10% weight loss in mice at low dose; format: functional; method in brief: as §1
[3] = species on record: Mus musculus; assay: Effect of compound on serum triglycerides levels in mice at low dose on day 29; format: functional
Method in brief: (§2)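 Male B6D2F1 mice dosed daily by oral gavage in corn oil at low, mid 1, mid 2 or high dose. Blood sampled on set days (8, 29, 36, 65) for clinical chemistry, serum alkaline phosphatase and triglycerides. Group mean ± SD reported as % relative to vehicle 1; significance p < 0.05 versus corn oil vehicle.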

[4] = species on record: Mus musculus; assay: Approximate day to 10% weight loss in mice at high dose; format: functional; method in brief: as §1
[5] = tested on: CC-B; assay: Relative transcriptional activation activity relative to t-RA; format: functional, Homo sapiens
Method in brief: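 CC-B reporter cells (CC-1 cervical line carrying a CAT gene under a RARE with a tk promoter) were seeded at 4×10^5 cells/well in MEM with nonessential amino acids, pyruvate and 10% FBS, the serum lots having negligible t-RA by HPLC. Triplicate cultures were screened at 10^-6 M with 0.1% DMSO final. After 48 h, CAT activity ([3H]acetyl-CoA) per mg protein was taken as treated/control and expressed relative to t-RA. Average of three experiments.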

[6] = species on record: Mus musculus; assay: Calculated 30-day maximally tolerated dose based on 10% weight loss in mice at high dose; format: functional
[7] = species on record: Mus musculus; assay: Fracture incidence in mouse at mid dose 1; 0/8
[8] = species on record: Mus musculus; assay: Effect of compound on serum Alkaline phosphatase levels in mice at mid dose 2 on day 65; format: functional; method in brief: as §2
[9] = species on record: Mus musculus; assay: Effect of compound on serum triglycerides levels in mice at mid dose 1 on day 29; format: functional
Method in brief: (§3)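 Male B6D2F1 mice were gavaged daily with compound in corn oil at low, mid 1, mid 2 or high dose. Serum triglycerides and circulating white blood cells were measured on the stated day (8, 29, 36, 65). Values are group mean ± SD expressed as % relative to corn-oil vehicle, with significance at p ≤ 0.05.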

[10] = species on record: Mus musculus; assay: Calculated 30-day maximally tolerated dose based on 10% weight loss in mice at mid dose 1; format: functional
[11] = species on record: Mus musculus; assay: Average number of fractures per mouse at mid dose 2
[12] = species on record: Mus musculus; assay: Effect of compound on adrenal to body weight ratios in mice at low dose on day 65; format: functional
Method in brief: (§4)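 Male B6D2F1 mice dosed daily by gavage with compound in corn oil; vehicle 1 (corn oil) controls run to termination on day 65. Low, mid 1, mid 2 and high dose groups, with dosage increases partway through the study. Organ-to-body weight ratios (×1000) taken at necropsy on day 65, reported as mean ± SD for 4 to 8 animals and as % difference from vehicle.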

[13] = species on record: Mus musculus; assay: Average number of fractures per mouse at high dose
[14] = species on record: Mus musculus; assay: Effect of compound on serum Alkaline phosphatase levels in mice at high dose on day 65; format: functional; method in brief: as §2
[15] = species on record: Mus musculus; assay: Skin scaling in mice at mid dose 2 with Hypervitaminosis; 0/16; format: functional, organism-based
Method in brief: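 Male B6D2F1 mice were dosed daily by gavage in corn oil and observed for skin scaling of the ears, mouth, nose, eyelids, feet, tail or ventral body. Results are given as affected animals over animals in the group, with the day of first observation.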

[16] = species on record: Mus musculus; assay: Effect of compound on white blood cells levels in mice at high dose on day 65; format: functional; method in brief: as §3
[17] = species on record: Mus musculus; assay: Approximate day to 10% weight loss in mice at mid dose 1; format: functional; method in brief: as §1
[18] = species on record: Mus musculus; assay: Effect of compound on right testicle to body weight ratios in mice at low dose on day 65; format: functional; method in brief: as §4
[19] = species on record: Mus musculus; assay: Total dose of 10% weight loss in mice at high dose; format: functional
[20] = species on record: Mus musculus; assay: Effect of compound on Spleen to body weight ratios in mice at mid dose 2 on day 65; format: functional; method in brief: as §4
[21] = species on record: Mus musculus; assay: Total dose of 10% weight loss in mice at low dose; format: functional
[22] = species on record: Mus musculus; assay: Effect of compound on thymus to body weight ratios in mice at mid dose 2 on day 65; format: functional
Method in brief: (§5)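 Male B6D2F1 mice were dosed daily by gavage in corn oil, with TTNPB given at 0.1–0.8 or 0.01/0.05 mg/kg/day. Thymus-to-body weight ratio (×1000) was taken at necropsy on day 65 against vehicle 1, or on day 25 for the 0.01/0.05 groups against vehicle 2. Mean ± SD of 4–8 animals, reported as % difference from vehicle.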

[23] = species on record: Mus musculus; assay: Effect of compound on serum Alkaline phosphatase levels in mice at low dose on day 65; format: functional; method in brief: as §2
[24] = species on record: Mus musculus; assay: Total dose of 10% weight loss in mice at mid dose 1; format: functional
[25] = species on record: Mus musculus; assay: Calculated 30-day maximally tolerated dose based on 10% weight loss in mice at mid dose 2; format: functional
[26] = species on record: Mus musculus; assay: Enlarged spleen in Gross pathological observations in mice with hypervitaminosis A at low dose with gross observations/total number of mice in group; 0/16; format: functional, organism-based
[27] = species on record: Mus musculus; assay: Effect of compound on adrenal to body weight ratios in mice at mid dose 1 on day 65; format: functional; method in brief: as §4
[28] = species on record: Mus musculus; assay: Effect of compound on thymus to body weight ratios in mice at mid dose 1 on day 65; format: functional; method in brief: as §5
[29] = species on record: Mus musculus; assay: Effect of compound on adrenal to body weight ratios in mice at high dose on day 65; format: functional; method in brief: as §4
[30] = species on record: Mus musculus; assay: Effect of compound on Spleen to body weight ratios in mice at mid dose 1 on day 65; format: functional; method in brief: as §4
[31] = species on record: Mus musculus; assay: Effect of compound on serum Alkaline phosphatase levels in mice at high dose on day 36; format: functional; method in brief: as §2
[32] = species on record: Mus musculus; assay: Enlarged lymph in gross pathological observations in mice with hypervitaminosis A at low dose with gross observations/total number of mice in group; 1/16; format: functional, organism-based
[33] = species on record: Mus musculus; assay: Effect of compound on serum triglycerides levels in mice at high dose on day 29; format: functional; method in brief: as §2
[34] = species on record: Mus musculus; assay: Effect of compound on right testicle to body weight ratios in mice at mid dose 2 on day 65; format: functional; method in brief: as §4
[35] = species on record: Mus musculus; assay: Total dose of 10% weight loss in mice at mid dose 2; format: functional
[36] = species on record: Mus musculus; assay: Average number of fractures per mouse at low dose
[37] = species on record: Mus musculus; assay: Effect of compound on right testicle to body weight ratios in mice at mid dose 1 on day 65; format: functional; method in brief: as §4
[38] = species on record: Mus musculus; assay: Effect of compound on serum triglycerides levels in mice at mid dose 2 on day 29; format: functional; method in brief: as §3
[39] = species on record: Mus musculus; assay: Effect of compound on white blood cells levels in mice at mid dose 2 on day 65; format: functional; method in brief: as §3
[40] = species on record: Mus musculus; assay: Calculated 30-day maximally tolerated dose based on 10% weight loss in mice at low dose; format: functional
[41] = species on record: Mus musculus; assay: Effect of compound on adrenal to body weight ratios in mice at mid dose 2 on day 65; format: functional; method in brief: as §4
[42] = species on record: Mus musculus; assay: Effect of compound on thymus to body weight ratios in mice at low dose on day 65; format: functional; method in brief: as §5
[43] = Mortality rate in mice in mid dose 1; format: ADME; settings: mouse, in vivo
Method in brief: (§6)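 Male B6D2F1 mice given compound daily by gavage in corn oil at the stated dose levels, with corn oil vehicle controls. Deaths counted as animals found dead or sacrificed moribund, with day(s) of death recorded. Heteroarotinoid groups ran to day 65 and low-dose reference groups to day 25.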

[44] = Mortality rate in mice in low dose; format: ADME; settings: mouse, in vivo; method in brief: as §6

CC(/C=C/C=C(\C)c1ccc2c(c1)C(C)(C)CCO2)=C\C(=O)O
Activity [1]: 61
Activity [2]: >65
Activity [3]: 179.4
Activity [4]: 53
Relative activity [5]: 50
Max tolerated dose [6]: 31.8 mg/kg
Activity [7]: inactive
Activity [8]: 136.8
Activity [9]: 167.3
Max tolerated dose [10]: >13.8 mg/kg
Activity [11]: 0.6
Activity [12]: 0.3
Activity [13]: 1
Activity [14]: 156.8
Activity [15]: inactive
Activity [16]: 3.7
Activity [17]: >65
Activity [18]: 3.2
Dose [19]: 952.8 mg/kg
Activity [20]: 2.7
Dose [21]: >207.1 mg/kg
Activity [22]: 1.5
Activity [23]: 115.7
Dose [24]: >414.2 mg/kg
Max tolerated dose [25]: 24.4 mg/kg
Activity [26]: inactive
Activity [27]: 0.3
Activity [28]: 1.6
Activity [29]: 0.4
Activity [30]: 2.5
Activity [31]: 91.9
Activity [32]: inactive
Activity [33]: 208.2
Activity [34]: 3.3
Dose [35]: 732.4 mg/kg
Activity [36]: 0
Activity [37]: 2.9
Activity [38]: 159.3
Activity [39]: 4.51
Max tolerated dose [40]: >6.9 mg/kg
Activity [41]: 0.3
Activity [42]: 1.6

CC(/C=C/C=C(\C)c1ccc2c(c1)C(C)(C)CCS2)=C\C(=O)O
Activity [1]: >65
Activity [2]: >65
Activity [3]: 176.4
Activity [4]: 54
Relative activity [5]: 52
Max tolerated dose [6]: 33.9 mg/kg
Activity [7]: inactive
Activity [8]: 137
Activity [9]: 174.1
Max tolerated dose [10]: >13.8 mg/kg
Activity [11]: 0
Activity [12]: 0.3
Activity [13]: 0.3
Activity [14]: 159
Activity [15]: inactive
Activity [16]: 4.18
Activity [17]: >65
Activity [18]: 2.6
Dose [19]: 1016.8 mg/kg
Activity [20]: 2.2
Dose [21]: >207.1 mg/kg
Activity [22]: 1.6
Activity [23]: 127.5
Dose [24]: >414.2 mg/kg
Max tolerated dose [25]: >27.6 mg/kg
Activity [26]: inactive
Activity [27]: 0.3
Activity [28]: 1.5
Activity [29]: 2.6
Activity [30]: 2
Activity [31]: 84.6
Mortality [43]: 1 day of death
Activity [32]: inactive
Activity [33]: 164.2
Activity [34]: 2.8
Dose [35]: >828.4 mg/kg
Activity [36]: 0
Activity [37]: 3.1
Activity [38]: 153.4
Max tolerated dose [40]: >6.9 mg/kg
Activity [41]: 0.3
Activity [42]: 1.7
Mortality [44]: 0 day of death

C/C(=C\c1ccc(C(=O)O)cc1)c1ccc2c(c1)C(C)(C)CCO2
Activity [1]: 41
Activity [2]: >65
Activity [4]: 36
Relative activity [5]: 31
Max tolerated dose [6]: 9.4 mg/kg
Activity [8]: 134.8
Activity [9]: 175.9
Max tolerated dose [10]: 6.3 mg/kg
Activity [11]: 3.4
Activity [12]: 0.3
Activity [13]: 1.3
Activity [17]: 51
Activity [18]: 1.9
Dose [19]: 280.8 mg/kg
Activity [20]: 7.1
Dose [21]: 147.1 mg/kg
Activity [22]: 0.9
Activity [23]: 115
Dose [24]: 190.2 mg/kg
Max tolerated dose [25]: 7.4 mg/kg
Activity [27]: 0.4
Activity [28]: 1.3
Activity [30]: 5
Activity [31]: 86.3
Mortality [43]: 0 day of death
Activity [33]: 192
Activity [34]: 1.9
Dose [35]: 220.6 mg/kg
Activity [36]: 0.4
Activity [37]: 2
Activity [39]: 6.55
Max tolerated dose [40]: >4.9 mg/kg
Activity [41]: 0.3
Activity [42]: 1.5
Mortality [44]: 0 day of death
